# Pemphigus Ab inh: human desmoglein-3 autoantibody binding inhibition | P32926 | DSG3-coupled beads, scFv-anti-DSG3-GFP binding, flow cytometry; active compounds read low | binding (percent of control), % at 10 µM | 310,000 tested, 0.48% active | AID 588358;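 active = binding more than 3 SD below its plate's average and above zero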;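 also: hits lower antibody fragment binding to DSG3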
# ALR H2O2 inh: human ALR oxidase inhibition via reduced H2O2; P55789; purified ALR, DTT oxidation, H2O2 HRP-luminol luminescence; inhibition, % (test concentration not listed); 290,000 tested, 3.8% active; AID 485317;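 active = mean replicate inhibition above about 79%, with every replicate also reaching it, limit read from the data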
# Target sequence (P55789 whole entry, looked up): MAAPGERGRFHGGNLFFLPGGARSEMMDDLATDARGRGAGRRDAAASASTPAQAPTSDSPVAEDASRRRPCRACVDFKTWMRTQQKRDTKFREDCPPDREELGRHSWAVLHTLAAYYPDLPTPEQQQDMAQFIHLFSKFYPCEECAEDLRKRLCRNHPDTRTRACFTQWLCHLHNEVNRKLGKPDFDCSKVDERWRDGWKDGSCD
# PolyA inhibitor: yeast polyadenylation inhibition; S. cerevisiae SKY197-pL101 polyadenylation reporter, beta-gal luminescence; efflux-impaired pdr1/pdr3 knockout yeast; score 100 = 6 SD above DMSO; activity score, % at 12 µM; 300,000 tested, 0.02% active; AID 1875;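 active = lowest replicate activity score at least 50, where 100 means six control SD above control mean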;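 also: yeast exposed to compound for 9 h at 30 °C; higher score means more reporter readthrough which indicates perturbed polyadenylation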
# NALP1 yeast inh: NALP1 inhibition. S. cerevisiae NALP1/ASC/caspase-1 growth, X-gal OD620, 72 h. inhibition, % at 10 µM. 280,000 tested, 0.61% active. AID 2071; in the data active = inhibition mostly above about 24%, no sharp cut-off; inactive = mostly below about 32%
# NLRP3 yeast inh: NALP3 inhibition in yeast; Yeast reconstituted NLRP3/ASC/caspase-1, beta-gal luminescence, 24 h; inhibition, % at 10 µM; 330,000 tested, 0.39% active;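 active = inhibition of 50% or more; inactive = inhibition below 50%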;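 also: plate controls were induced DMSO wells for no effect and uninduced yeast grown without galactose for full effect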
# Arr AP2 block: inhibitors of human beta-arrestin and AP2 interaction. FITC-arrestin peptide / GST-AP2 beads, flow cytometry; AP2 beta2 appendage carries R879A mutation. inhibition, % at 10 µM. 340,000 tested, 0.31% active;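 active = inhibition above a set limit, near 3 SD of compounds lacking own fluorescence, cut at about 54% in these data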;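 also: plate controls were DMSO wells for no effect and 5 µM unlabelled arrestin peptide for full effect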
#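 Material – AP2 appendage R879A on GSH beads · Buffer or medium – PBS with 0.05% Tween 20 and 0.1% BSA · Probe or stimulus – fluorescein-tagged arrestin peptide at 50 nM final · Incubation – compound with beads 12 min RT, then probe 1 h RT · Detection – high-throughput flow cytometry of beads, ex 488, em 535 nm · Evaluation – percent response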
# * = called active by the depositor; · = not tested or not shown. This is a sample that favours compounds with a hit; in the whole collection about 4.6% have one here.
SMILES,Pemphigus Ab inh,ALR H2O2 inh,PolyA inhibitor,NALP1 yeast inh,NLRP3 yeast inh,Arr AP2 block
O=C(CCNC(=O)N1C[C@H]2C[C@@H](C1)c1cccc(=O)n1C2)Nc1ccc(F)cc1,79.9*,-5.4,3.8,6.3,3.5,14.1
CCN(C=C1CC2C3CC=C4CC(O)CCC4(C)C3CCC2(C)C1=O)CC (stereo not given),·,·,·,·,·,39.6
Oc1ccc(Cl)cc1,98.6,·,·,·,15.4,6.4
C[C@]12CC[C@@H](O)C[C@@H]1CC[C@@H]1[C@@H]2CC[C@]2(C)C(=O)[C@H](O)C[C@@H]12,95.2,·,·,·,·,·
Cc1cc(N(CCCl)CCCl)ccc1C=NNC(=O)Cc1cc(=O)oc2cc(O)ccc12,122.7,·,·,·,·,7.4
O=C1NC(=O)C2(Cc3ccccc3N3CCCC32)C(=O)N1 (stereo not given),103.5,99.4*,-6.9,-17.9,2.3,-0.3
C/C(=N\NC(=O)c1ccccc1O)c1c(O)n(Cc2ccccc2)c(=O)[nH]c1=O,92.4,14.0,-5.1,-17.7,-6.5,-3.5
COC(=O)C1=C(C(=O)OC)SC2(S1)C(C(=O)OC)=C(C(=O)OC)Sc1c2ssc1=O,·,·,·,·,·,31.4
O=C1NC(=O)C(=Cc2ccc(-c3ccc(S(=O)(=O)N4CCOCC4)cc3)o2)C(=O)N1,98.9,92.1*,1.3,5.3,18.1,-2.8
Cc1cccc(N2C(=O)NC(=O)/C(=C/c3ccc([N+](=O)[O-])o3)C2=O)c1,·,-58.6,·,48.3*,·,·
CCS(=O)(=O)Nc1cccc(C(=C2CCCCC2)c2cnc[nH]2)c1,104.7,0.4,·,·,24.8,0.5
CCOC(=O)C1(c2ccccc2)CCN(CCC(=O)Nc2cccc(Br)c2)CC1,95.3,·,·,·,24.5,-1.5
CC(=O)[C@H]1CC[C@H]2[C@@H]3CC[C@H]4C[C@H](O)CC[C@]4(C)[C@H]3C(=O)C[C@]12C,91.9,-19.9,12.7,29.2,23.4,1.1
Oc1c(Br)cc(Br)cc1Br,101.3,-3.6,·,·,12.5,14.4
Cc1ccc2c(c1)CNc1ccccc1O2,104.3,88.2*,3.9,9.5,28.1,4.5
O=C1c2ccccc2C(=O)N1Cc1nc2ccccc2c(=O)n1-c1cccnc1,107.9,-1.3,3.1,-10.3,11.6,-3.5
CNC(=O)Oc1ccc(N(C)C)cc1C(C)C,88.2,92.2*,-24.2,11.0,12.8,-9.5
CC1CCC/C=C/C2CC(O)CC2C(O)/C=C/C(=O)O1 (stereo not given),113.5,-10.3,-9.2,40.0*,3.3,7.2
CCC(C)N1C(=O)/C(=C\c2cc3c4c(c2)CCCN4CCC3)C(=O)NC1=S (stereo not given),165.4,98.7*,-11.1,4.8,8.3,-20.1
NNC(N)=O,·,-2.4,·,·,13.6,-0.7
CCc1ccc(CN2CCN(Cc3cc(Br)ccc3O)CC2)cc1,95.8,-5.6,-10.8,24.0,-3.2,-8.7
COc1ccc(CCN(C)Cc2ccc(F)cc2F)cc1OC,100.4,-23.6,-7.8,23.6,2.6,-1.6
COc1cccc(C)c1NC1=NCCO1,107.4,·,·,·,·,·
CCOC(=O)c1ccccc1NC(=O)c1c(O)[nH]c(=S)[nH]c1=O,107.1,91.6*,13.7,·,17.7,-0.6
C=Cc1cc(OC)c2c(c1)c(=O)oc1c2cc(OC)c2c(O)ccc(C3OC(C)C(O)C(C)(O)C3O)c21 (stereo not given),90.9,·,·,·,·,10.0
SMILES,Pemphigus Ab inh,ALR H2O2 inh,PolyA inhibitor,NALP1 yeast inh,NLRP3 yeast inh,Arr AP2 block
C[C@]12CC[C@H](O)C[C@H]1CC[C@@H]1[C@@H]2CC[C@]2(C)[C@@H](C3=CC(=O)OC3)CC[C@]12O,95.7,-7.4,·,·,28.4,-0.5
Cc1ccc([C@@H]2C[C@H]3[C@@H](CN2S(=O)(=O)c2ccc(Cl)cc2)C(=O)C[C@@H](c2ccccc2F)N3S(=O)(=O)c2ccc(C)cc2)cc1,98.9,·,·,·,·,·
O=C1CCC2(O)C3Cc4ccc(O)c5c4C2(CCN3Cc2ccoc2)C1O5 (stereo not given),109.9,·,·,·,·,·
CCN1CCN(Cc2cc(Br)cc(Br)c2O)CC1,103.6,98.6*,-22.1,26.0,8.2,-1.6
Oc1ccc(CC2CC3CCN2CC3)cc1O (stereo not given),109.1,99.1*,33.7,-13.0,8.2,3.6
CCN(CC)c1ccc(C=C2C(=O)NC(=S)NC2=O)cc1,108.8,99.4*,4.4,23.1,19.3,11.9
COC(=O)C1=C(c2cccc(OCc3ccccc3)c2)C[C@@H]2CC[C@H]1N2C(=O)NCCc1ccc(F)cc1,·,-7.6,·,·,3.5,-4.8
Cc1cc(N2CCCCC2)ccc1C=C1C(=O)N(C)C(=S)N(C)C1=O,102.3,89.5*,0.1,27.3,16.6,20.8
CC(O)C1C=CC=CC(=O)OC2CC3OC4C5OC5(C)C(O)CC4(COC(=O)C(O)C(C)CCO1)C2(C)C31CO1 (stereo not given),73.8*,·,·,·,·,10.9
O=[N+]([O-])c1ccc(N2CCCC2)c2ncccc12,99.1,-51.2,-33.6,1.1,41.5,32.4
COC(=O)C1=C(c2ccc(Cl)c(C(F)(F)F)c2)C[C@@H]2CC[C@H]1N2C(=O)NC1CCCCC1,105.8,-1.5,·,·,16.8,2.9
CN1C(=O)N(C)C(=O)C2(Cc3c(ccc4ccccc34)N(C)C2)C1=O,·,98.8*,19.5,10.8,-8.7,36.7
CC/C(=N\NC(=S)Nc1ccccc1)c1c(O)[nH]c(=O)[nH]c1=O,96.0,99.2*,-13.7,·,2.8,-2.7
C[C@]12CCC3C(CC[C@H]4C[C@@H](O)CC[C@]34C)C1[C@H]1CN=N[C@H]1[C@@H]2O (stereo not given in full),96.6,3.2,·,·,37.4,28.1
CN1CCN(c2c(N)c(=O)oc3ccccc23)CC1,96.5,98.7*,13.3,7.0,-0.2,0.2
O=C1NC(=O)C(=Cc2ccc(-c3ccc(Cl)cc3)o2)C(=O)N1,71.6*,94.4*,0.3,10.1,9.9,18.1
CC(=O)O[C@H]1C[C@@H]2CC[C@@H]3[C@H](CC[C@]4(C)C(=O)CC[C@@H]34)[C@@]2(C)C[C@@H]1OC(C)=O,103.4,·,·,·,24.2,4.7
CCN(CC)c1ccc(CN(C)CCc2ccc(OC)c(OC)c2)cc1,102.7,99.2*,-3.0,8.1,9.7,4.4
C[C@]12CC[C@H](OS(=O)(=O)O)CC1=CC[C@@H]1[C@@H]2CC[C@]2(C)C(=O)CC[C@@H]12,103.6,15.7,-2.3,·,8.7,6.5
CC1(O)CCN2C(=O)CCc3cccc1c32 (stereo not given),108.9,97.4*,·,·,2.8,-7.0
COc1cc(Br)cc(CN2CCN(C)CC2)c1O,94.5,34.7,6.0,20.1,-1.3,5.9
C/C(=N\Nc1ccccc1)c1c(O)n(Cc2ccccc2)c(=O)[nH]c1=O,126.7,98.3*,-3.0,3.0,10.7,-1.0
CCN1CCN(Cc2cc(Br)ccc2O)CC1,·,2.1,-1.9,43.0*,-0.8,-10.9
CN1CCc2nc(SCc3cccc(Br)c3)c(C#N)cc2C1,115.8,98.9*,16.7,0.2,11.3,-11.2
O=[N+]([O-])c1cc(O)c(O)c([N+](=O)[O-])c1,97.3,91.7*,·,·,30.6,-4.8

# Screening data: PubChem, several laboratories
